Sampled rows, rich in hits. Any-hit rate of the full collection: about 5.7%.
Beta cell apopt: inhibitors of cytokine-induced beta cell apoptosis, primary screen, luminescence; INS-1E cytokine-induced death, ATP luminescence, 48 h; percent of positive-control rescue, neutral wells zero; protection from apoptosis, % (no concentration beside the values); hit rate 0.8% among 300,000; AID 435005, 2010;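 active = Every replicate reaches about 75%, or at least half do and their mean reaches it too, limit read from the data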;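 note: 0% = cytokine-treated negative control wells and 100% = positive control rescue; higher means more ATP so stronger rescue from cytokine killing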
Mdm2-MdmX inh: inhibitors of human Mdm2-MdmX association, primary screen, cell-based, luminescence, split luciferase, SaOS-2, uHTS; AID 485346, 2010; SaOS-2 split-luciferase Mdm2/MdmX complementation; inhibition, % at 8 µM; hit rate 3% among 330,000;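 active = inhibition of at least 50% at 8 µM in the primary screen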
Calb FLC: C. albicans growth inhibition with fluconazole, primary screen, CaCi-2 strain, Alamar Blue fluorescence | C. albicans CaCi-2 (fluconazole-resistant clinical isolate) + fluconazole, 48 h | growth inhibition, % (no concentration beside the values) | hit rate 0.57% among 300,000;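 active = growth inhibition above about 58% in most replicates, limit read from the data, passing the limit was not always enough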;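 note: all wells also contain fluconazole at 8 µg/ml as a sub-toxic cotreatment; 0% = median of DMSO wells and 100% = median of geldanamycin control wells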
T cruzi inh: inhibitors of intracellular T. cruzi growth, primary screen, luminescence, NIH3T3 host cells. T. cruzi beta-gal in NIH3T3, 90 h. inhibition, % (no concentration beside the values). hit rate 1.4% among 300,000;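 active = mean inhibition across valid replicates above about 55%, limit read from the data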;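 note: signal also drops with host cell toxicity which is not excluded here; 0% = plate median of DMSO wells and 100% = zero luminescence signal; higher percent means less beta-gal luminescence so fewer parasites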
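Material: NIH/3T3 host cells with β-galactosidase reporter T. cruzi; Input: 5,000 host fibroblasts per well; Medium: DMEM, 2% fetal bovine serum; Compound: 50 nL DMSO compound solution per well; Schedule: 3 h host attachment, then at least 90 h co-culture; Detection: luminescent β-galactosidase signal after 60 min lysis.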
SKKanGAS inh: S. pyogenes SKKanGAS growth inhibitors in kanamycin, primary screen, streptokinase expression inhibitor project, SKKanGAS strain, BacTiter-Glo luminescence | 6 h | inhibition, % at 7.5 µM | hit rate 1.3% among 300,000;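 active = mean replicate score, as percent of positive control median, at least 50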;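 note: strain carries kanamycin resistance gene driven by streptokinase promoter and grows in 40 µg/ml kanamycin; loss of luminescence reflects streptokinase promoter inhibition or plain growth inhibition; 0% = median of DMSO wells and 100% = positive control at its reference dose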
CSC inhib: cancer stem cell viability inhibitors, primary screen, luminescence. inhibition, % at 7.5 µM. hit rate 1.1% among 300,000. cancer stem cell-like cells viability. AID 2717, 2010; in the data active = inhibition above about 75%; tested in HMLE shEcad cells
An asterisk follows results filed as active; ? = inconclusive; . = no result given.

SMILES	Beta cell apopt	Mdm2-MdmX inh	Calb FLC	T cruzi inh	SKKanGAS inh	CSC inhib
Cn1cccc1CC(=O)NNC(=S)NC(=O)c1ccc(F)cc1	1	3	-5	-3	65*	3
O=C(Nc1c(Cl)ccc2nsnc12)c1ccc([N+](=O)[O-])o1	-19	39	-2	-2	45	0
O=[N+]([O-])c1nn(-c2ccc3c(c2)OCCO3)n(O)c1=NC1CCN(Cc2ccccc2)CC1	29	10	43	62*	-12	16
Cc1ccc(S(=O)(=O)NCc2ccncc2)c(C)c1C	116*	11	35	-56	-7	-11
COc1cc(/C=N/NC(=O)c2cccc([N+](=O)[O-])c2)ccc1OCc1ccccc1	2	-1	23	3	-1	17
CCN(CC)CCCNC(=O)c1ccc(OCC(=O)Nc2ccccc2C(F)(F)F)c(OC)c1	-5	-26	-2	55*	-14	-14
CCCCCCCCn1c(N2CCN(c3cccc(Cl)c3)CC2)nc2c1c(=O)[nH]c(=O)n2C	12	9	4	55*	4	-10
CC(=O)c1c(C)[nH]c(C(=O)COc2cc(C)ccc2C(C)C)c1C	103*	34	1	32	8	17
CCc1c(C)nc2nc(SCc3ccccc3)[nH]n2c1=O	-8	6	12	-2	2	-7
O=C(N/N=C/c1cn(-c2cccs2)nc1-c1ccccc1)c1ccccc1Br	7	-7	1	11	14	83*
CC1CCN(CCCNC(=O)Cn2ncc3c([nH]c4ccccc43)c2=O)CC1	0	24	-3	-1	1	-4
C=CCSc1nnc(-c2sc(-c3ccccc3)nc2C)n1C	-3	-25	?	21	-23	-11
CC1CCC(C(C)C)C(OC(=O)COC(=O)c2cc(O)ccc2N)C1 (stereo not given)	-3	22	48	70*	11	38
Cc1[nH]n(-c2ccccc2)c(=O)c1N=Nc1ccc2c(c1)OCO2	12	-46	4	-2	-11	9
Clc1ccccc1Sc1ccc(-c2ccccn2)s1	-6	19	8	1	62*	-1
O=C(Nc1nnc(-c2ccncc2)o1)c1ccc(Br)s1	0	-10	51	4	53*	20
COc1cccc(CN(C)C(=O)CCN=C2NS(=O)(=O)c3ccccc32)c1	-1	11	.	.	.	13
CCN(CC(=O)Nc1ccc(Br)cc1)C(=O)c1nc2nc(C)cc(C)n2n1	0	-5	.	.	.	-12
CCOc1ccc(-n2c(-c3ccccc3)c[n+]3c2CCC3)cc1	104*	39	-16	62*	6	-5
CCC(C)NS(=O)(=O)c1ccc(S(=O)(=O)N(CCc2ccc(OC)c(OC)c2)Cc2cccs2)cc1 (stereo not given)	52	30	10	57*	18	19
CN(/N=C/c1cc(Br)cc(Br)c1O)c1cccc(C(F)(F)F)n1	?	50	-10	23	70*	103*
CCCCCCSc1ccc(-c2nc3ccc(Cl)cn3c2NCCCC)cc1OC	.	-8	.	.	.	.
COc1ccc(Oc2nc3c(c(=O)n(C)c(=O)n3C)n2C)cc1	-2	37	-5	15	12	-15
O=C(CN(C1CC1)S(=O)(=O)c1ccc(S(=O)(=O)N2CCCCCC2)cc1)Nc1ccccc1	6	27	6	11	-3	1
Cc1cccc2nc(COc3ccc4ccccc4c3Br)cn12	-5	-237	-8	-6	64*	27
SMILES	Beta cell apopt	Mdm2-MdmX inh	Calb FLC	T cruzi inh	SKKanGAS inh	CSC inhib
CCOC(=O)C(=Cc1ccc(Br)cc1)C(=O)OCC	86*	.	20	14	-7	39
CC1(O)CC(c2ccc(Cl)cc2)=NN1C(=O)c1ccc([N+](=O)[O-])cc1 (stereo not given)	48	32	95*	6	-11	86*
CCCN(CC(=O)Nc1ccccc1C)C(=O)Cc1c(C)nc2ccccc2c1C	-2	-7	.	.	.	.
O=C(c1ccc2ccccc2c1)N1CCN(S(=O)(=O)/C=C/c2ccccc2)CC1	-3	18	-19	55*	4	-13
CCCCSc1ccc(NC(=O)c2cccnc2)cc1	100*	-2	4	10	-17	0
CCCOC(=O)/C(=C\c1ccc([N+](=O)[O-])o1)NC(=O)c1ccccc1	-1	1	89*	51	1	0
Cc1ccc(C(=O)Nc2cccc(-c3cn4ccccc4n3)c2)cc1	2	-14	94*	1	3	-3
O=C(CCS(=O)(=O)c1ccccc1)N(CCCN1CCOCC1)c1nc2ccc(F)cc2s1	11	45	4	63*	-4	62
CC1CCCCC12NC(=O)N(CC(=O)NCCc1ccc(F)cc1)C2=O (stereo not given)	.	-6	.	.	.	.
CCCC(=O)NC(c1ccco1)c1cc([N+](=O)[O-])c2cccnc2c1O (stereo not given)	-8	45	109*	-13	54*	77*

High-throughput results deposited in PubChem by several laboratories.
